Like-named read-outs stand apart in the source and are kept apart here.
How the values were obtained:
[1] = Plasma concentrations in CAD patients after oral Plavix 75 mg; format: in vivo; settings: human
In short: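 Venous blood (3 mL) from CAD patients was drawn into EDTA/DTT tubes before dosing and at 0.5, 1, 2, 2.5, 3, 3.5, 6, 8, 12 and 24 h after dosing. MPB (500 mmol/L stock) was added at once, then spun 16 000 g for 10 min and held at −80 °C. Read-out was LC-MS/MS on C18 at 40 °C, 0.1% formic acid:acetonitrile (1:19), 1 mL/min. Thiol metabolite was measured as derivative. Calibration used peak area with internal standard, weighted 1/x2. Mean±SD, n=3.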

carboxylesterases = settings: cited from earlier work
[2] = format: in vitro ADME, human; settings: mean±SD; for Found, after three-thaw cycles / Found, at –80 °C for 45 days / Found, plasma at room temperature for 8 hours: human plasma; for Found, extract at room temperature for 8 hours / Found, extract in the auto-sampler at 4 °C for 24 hours: plasma extract
[3] = Stability of stock solutions in acetonitrile; format: physicochemical; settings: in acetonitrile at −20 °C
In short: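 Separate acetonitrile stocks were made: 10 μg/mL for each analyte and 1 mg/mL for the internal standard. They were vortexed, briefly sonicated and stored at −20 °C. Analyte stability was examined after 2 months at −20 °C. Read-out was LC-MS/MS quantification.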

CYP2C19 = settings: cited from earlier work

Cmax [1] | Found, after three-thaw cycles ([2]; added 0.2 ng/mL) | Found, at –80 °C for 45 days ([2]; added 0.2 ng/mL) | Found, plasma at room temperature for 8 hours ([2]; added 0.2 ng/mL) | Found, after three-thaw cycles ([2]; added 10 ng/mL) | Found, at –80 °C for 45 days ([2]; added 10 ng/mL) | Found, plasma at room temperature for 8 hours ([2]; added 10 ng/mL) | Found, extract at room temperature for 8 hours ([2]; added 0.2 ng/mL) | Found, extract in the auto-sampler at 4 °C for 24 hours ([2]; added 0.2 ng/mL) | Found, extract at room temperature for 8 hours ([2]; added 10 ng/mL) | Found, extract in the auto-sampler at 4 °C for 24 hours ([2]; added 10 ng/mL) | Time stock solutions were stable [3] | SMILES | Portion hydrolyzed into inactive metabolites by carboxylesterases (carboxylesterases) | Contribution of CYP2C19 to metabolism, second step (CYP2C19; 2-Oxo-CLP to active metabolite) | Contribution of CYP2C19 to metabolism, first step (CYP2C19; clopidogrel metabolized to 2-Oxo-CLP)
17 ng/mL | 0.2 ± 0.0 ng/mL | 0.2 ± 0.0 ng/mL | 0.2 ± 0.0 ng/mL | 10.1 ± 0.8 ng/mL | 10.1 ± 0.2 ng/mL | 10.4 ± 0.8 ng/mL | 0.2 ± 0.0 ng/mL | 0.2 ± 0.0 ng/mL | 10.0 ± 1.4 ng/mL | 10.0 ± 0.8 ng/mL | at least 2 months | COC(=O)[C@H](c1ccccc1Cl)N1CCc2sccc2C1 [Clopidogrel, (+)-(S)-methyl 2-(2-chlorophenyl)-2-(6,7-dihydrothieno[3,2-c]pyridine-5(4H)-yl)acetate] | approximately 85% | 20% | 45%
 |  |  |  |  |  |  |  |  |  |  | at least 2 months | CC#C[C@]1(O)CC[C@H]2[C@@H]3CCC4=CC(=O)CCC4=C3[C@@H](c3ccc(N(C)C)cc3)C[C@@]21C [IS, Mifepristone] |  |  | 

Reference: PMC9002156 (Journal of Biomedical Research, 2022)
